Three molecules from ChEMBL document CHEMBL4425091, “Bafilomycins and Odoriferous Sesquiterpenoids from Streptomyces albolongus Isolated from Elephas maximus Feces” (J Nat Prod, 2016) can be followed below.

For test [1], the system named is Bacillus spizizenii. Put plainly: Antibacterial activity against Bacillus subtilis ATCC 6633 after 24 hrs by MTT based microbroth dilution assay. It counts as functional. Conditions: ATCC 6633, 24 h. The method, boiled down:
(§1)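 Two-fold broth microdilution MIC in LB medium (pH 7.0). Compounds dissolved in DMSO, serially diluted to eight levels (11.0−0.086 mg/mL), then each diluted 10-fold in medium (1.1−0.0086 mg/mL). 10 μL of this added to 100 μL of bacteria at 1 × 10^6 cfu/mL. Incubated 24 h at 28 °C. MTT added for 4 h, wells emptied, DMSO added, absorbance read at 570 nm.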
Background: In broth dilution the organism is exposed to a series of concentrations in liquid medium.

In test [2] the test system is Cryptococcus neoformans. Put plainly: Antifungal activity against Cryptococcus neoformans ATCC 208821 after 72 hrs by MTT based microbroth dilution assay. It counts as functional. Conditions: ATCC 208821, 72 h. The procedure, abridged:
(§2)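 MIC by broth microdilution in RPMI-1640 with NaHCO3 and MOPS, pH 7.0. DMSO stocks were 2-fold serially diluted to eight levels, then 10-fold in medium (1.1–0.0086 mg/mL). 10 µL was added to 100 µL yeast suspension: C. albicans and C. parapsilosis at 2 × 10^3 cfu/mL for 48 h; C. neoformans at 5 × 10^4 cfu/mL for 72 h; all at 28 °C. MTT added for 4 h, DMSO solubilization, A570.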

Test [3] concerns NCI-H460. Put plainly: Cytotoxicity against human NCI-H460 cells assessed as reduction in cell viability by MTT assay. The class given is functional, cell-based. The procedure, abridged:
(§3)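 MTT viability assay in human cancer cell lines. IC50 was defined as a 50% reduction of absorbance relative to the control assay. Adriamycin served as the positive control.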

The subject of test [4] is BGC-823. Put plainly: Cytotoxicity against human BGC823 cells assessed as reduction in cell viability by MTT assay. The class given is functional, cell-based. The method, boiled down: as §3
On the technique in general: Tetrazolium assays rely on reduction of a dye to a coloured formazan, in cell work by metabolically active cells.

Test [5] deals with Staphylococcus aureus. Put plainly: Antibacterial activity against Staphylococcus aureus ATCC 25923 after 24 hrs by MTT based microbroth dilution assay. The class given is functional. The conditions noted are these: ATCC 25923, 24 h. The procedure, abridged: as §1
Test [6] has as its system Caco-2. Put plainly: Cytotoxicity against human Caco2 cells assessed as reduction in cell viability by MTT assay. It counts as functional, cell-based. The procedure, abridged: as §3
Test [7] has as its system Candida albicans. In words: Antifungal activity against Candida albicans ATCC MYA-2876 after 48 hrs by MTT based microbroth dilution assay. The class given is functional. The conditions noted are these: ATCC MYA-2876, 48 h. The procedure, abridged:
as §2

Test [8] deals with SMMC-7721. Put plainly: Cytotoxicity against human SMMC7721 cells assessed as reduction in cell viability by MTT assay. The class given is functional, cell-based. The method, boiled down: as §3
Test [9] relates to Candida parapsilosis. In words: Antifungal activity against Candida parapsilosis ATCC 22019 after 48 hrs by MTT based microbroth dilution assay. It counts as functional. Conditions: Lodderomyces parapsilosis, ATCC 22019, 48 h. The procedure, abridged: as §2

Molecules are shown by their SMILES. In brackets after ≈: the same amount, converted by molar mass.

In test [1], `O=C(O)c1cn(C2CC2)c2cc(N3CCNCC3)c(F)cc2c1=O` [CIPROFLOXACIN] yielded a minimum inhibitory concentration (MIC) of 0.25 µg/mL (≈ 0.754 µM).

On to `CO/C1=C\C(C)=C\[C@@H](C)[C@@H](O)[C@@H](C)C/C(C)=C/C=C/[C@H](OC)[C@@H]([C@@H](C)[C@@H](O)[C@H](C)[C@@]2(O)C[C@@H](OC(=O)/C=C/C(=O)O)[C@H](C)[C@@H](C(C)C)O2)OC1=O`, for which the minimal inhibitory concentration (MIC) in test [2] turned out to be 1.56 µg/mL (≈ 2.16 µM); in test [5] it was 12.5 µg/mL (≈ 17.3 µM); in [7], 1.56 µg/mL (≈ 2.16 µM); in test [1] it was 12.5 µg/mL (≈ 17.3 µM); in test [9], 1.56 µg/mL (≈ 2.16 µM). Further, the IC50 in [3] is 3.43 µM; in test [4] it was 1.83 µM; in test [6], 1.89 µM; in test [8], 0.54 µM.

`CO/C1=C\C(C)=C\[C@@H](C)[C@@H](O)[C@@H](C)C/C(C)=C/C=C/[C@H](OC)[C@@H]([C@@H](C)[C@@H](O)[C@H](C)[C@@]2(O)CC[C@H](C)[C@@H](C(C)C)O2)OC1=O`: the MIC in test [2] worked out at 25 µg/mL (≈ 41.2 µM); in test [7], 100 µg/mL (≈ 165 µM); in [9], 3.13 µg/mL (≈ 5.16 µM). Further, the IC50 in [3] worked out at 44.1 µM; in [4], 11.8 µM; in test [6] it was 46.2 µM; in test [8] it was 10.1 µM.

By MIC is commonly meant the lowest concentration that inhibits growth of the organism. Read a low MIC as greater potency. One may read the IC50 as the concentration at which inhibition is half-maximal.
